Screening results as filed in PubChem.
This is a sample that favours compounds with a hit; in the whole collection about 2.3% have one here.
FN deposit inh = fibronectin deposition inhibition | AID 743247 | 350,000 compounds, 0.086% hits | AH1F fibroblasts, Alexa488-fibronectin deposition fluorescence, overnight | inhibition, % at 12.6 µM;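 active = mean inhibition across replicates of 30% or more, regardless of how many single replicates reach that level; inconclusive = mean under 30% yet at least half of replicates reach 30%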;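 note: positive control wells lacked labelled fibronectin entirely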
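Material: AH1F fibroblasts assembling fluorescent fibronectin matrix; amount: 10000 AH1F cells/well; medium: DMEM, 2% serum; reagent: Alexa488-fibronectin, 24 nM final in well; dosing: single compound dose, delivered by pin transfer; incubation: 1 h adhesion, overnight exposure; detection: fluorescence after three HBSS washes, excitation 485 nm, emission 525 nm; measure: fibronectin deposition inhibition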
XiGFP reactiv = X-chromosome reactivation activator; XiGFP mouse fibroblasts, % GFP-positive cells imaging, 3 d; cells co-treated with 5-aza-dC sensitizer; scaled so ellipticine positive control = 100%; activation, % at 7.58 µM; 360,000 compounds, 0.055% hits; AID 743238;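 active = mean normalized replicate activation at least 10% and every replicate at or above 10%; inconclusive = only one of the two criteria met; inactive = mean below 10% and not all replicates reach 10%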;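 note: 0% = median of on-plate neutral control wells and 100% = ellipticine 6 µM median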
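System: SV40-immortalized XiGFP fibroblast cells, line 68-5-11 / Incubation: 3-day compound exposure, then 15 min fixation at room temperature / Compound: single concentration per compound, delivered by pin transfer / Buffer or medium: DMEM plus 5-aza-dC sensitizer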
TROY NFkB inh = blocks TROY-dependent signaling in reporter cells. Q293 LMP1-TROYcd NF-kB luciferase reporter, 4 h. inhibition, % at 10 µM. 360,000 compounds, 0.98% hits. AID 1347056;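 active = compounds whose plate-normalised and pattern-corrected inhibition of the luciferase reporter signal at the single screening dose is 50% or more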
TWEAK Fn14 block = inhibitors of TWEAK-Fn14 interaction signaling. AID 1159606. TWEAK-stimulated Fn14 reporter cells, luciferase luminescence, 8 h. inhibition, % at 10 µM. 360,000 compounds, 2% hits; in the data active = inhibition above about 50%
EWS-Fli inh = inhibitors of EWS/Fli oncoprotein transcriptional activity; AID 651661; A673 NR0B1-luciferase reporter, viability-normalised; 350,000 compounds, 0.67% hits; inhibition, % at 12.6 µM;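 active = mean inhibition of at least 50% after viability correction, with every replicate also passing that limit; inconclusive = mean reaches 50% but only one of two replicates passes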;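 note: firefly luciferase signal divided by Alamar Blue viability fluorescence both relative to DMSO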
LGR2 antag = inhibitors of bursicon-induced Drosophila LGR2 receptor cAMP signaling. HEK293 LGR2, CRE-luciferase, bursicon-stimulated, 4 h. inhibition, % at 9.99 µM. 380,000 compounds, 0.35% hits. AID 720647;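 active = drop in luminescence signal, shown as inhibition above about 50% in the replicate tests, limit read from the data, passing the limit was not always enough; inconclusive = probably only some replicates passing the limit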;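 note: agonist challenge used bursicon conditioned medium at about half maximal strength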
Numbers without * were called inactive; ? = inconclusive; . = no result shown; ! = a repeat was not active.

SMILES | FN deposit inh | XiGFP reactiv | TROY NFkB inh | TWEAK Fn14 block | EWS-Fli inh | LGR2 antag
CC(=O)c1c(C)[nH]c(C)c1C(C)=O | 26.4 | . | 9.9 | 62.1* | . | .
Cc1cc(C)c(NS(=O)(=O)c2cccc3cccnc23)c(C)c1 | . | 0.0 | -1.7 | -9.1 | -35.8 | -7.4
CC(=O)c1ccc(NC(=S)NCc2ccc(Cl)cc2Cl)cc1 | -3.4 | 0.0 | 56.7* | 2.6 | 0.1 | 6.4
CCOC(=O)N1CCN(C(=O)c2ccc(Cn3c(=S)[nH]c4cc(OCC)c(OCC)cc4c3=O)cc2)CC1 | 18.4 | 0.0 | 57.7* | 36.6 | 25.1 | ?
CC(C)Cc1ccc(C(=O)NCCOc2ccccc2)o1 | 3.9 | 0.3 | 18.4 | 50.8* | -42.6 | 23.0
Cc1ccc(NC(=O)c2nc[nH]c2C(=O)NCCCCCNC(=O)OC(C)(C)C)cc1 | -5.2 | 0.0 | 4.2 | 4.8 | 14.3 | .
O=S(=O)(c1ccc(Cl)c(NC(=S)N/N=C/c2ccc(O)cc2)c1)N1CCOCC1 | . | . | 19.0 | 58.4* | . | 1.1
COc1ccc(-c2cn[nH]c2-c2ccc(O)cc2O)cc1 | 11.0 | 0.3 | 45.5 | 73.8* | 7.3 | 16.5
Cc1cc(-c2nn3c(C)nnc3s2)ccc1NC(=O)C(C)(C)C | . | . | 26.4 | 52.2* | . | .
C[C@H]1CN([C@@H](C)CO)C(=O)c2cc(-c3ccc(C#N)cc3)cnc2O[C@H]1CN(C)Cc1cncnc1 | -1.1 | -0.2 | . | . | -21.6 | -7.4
CC(=O)N(C)C[C@@H]1Oc2ncc(-c3ccc(C#N)cc3)cc2C(=O)N([C@@H](C)CO)C[C@@H]1C | 1.0 | 0.0 | . | . | -7.5 | 18.3
Cc1ccc(S(=O)(=O)Nc2ccc3c(c2)C(=O)N([C@H](C)CO)C[C@@H](C)[C@H](CN(C)C(=O)CCC(F)(F)F)OCCCC[C@@H](C)O3)cc1 | 0.3 | 0.0 | . | . | -10.5 | 2.7
CN(C)c1ccc(/C=C/c2ccc3ccccc3[n+]2C)cc1 | -13.9 | 0.1 | 62.8* | 64.5* | . | 12.3
CC(C)(C)C1CCc2c(sc(NC(=O)C3CC=CCC3C(=O)O)c2C#N)C1 (stereo unspecified) | -1.3 | 0.0 | 55.9* | 27.1 | . | 7.2
C[C@@H]1CN([C@@H](C)CO)C(=O)c2cccc(NC(=O)Nc3ccc(F)cc3)c2O[C@H]1CN(C)S(C)(=O)=O | . | -1.0 | . | . | -7.5 | -0.9
O=C(N/N=C\c1ccc([N+](=O)[O-])s1)c1cncc(Br)c1 | 14.0 | 0.0 | 14.3 | 52.6* | -5.8 | .
O=C1CCC(=O)N1CC1CC2CCC1C2 (stereo unspecified) | 1.9 | 0.0 | -2.5 | -4.9 | 62.7* | 11.5
O=c1c(C=NCc2cccnc2)c(C(F)(F)F)[nH]n1-c1nc2ccccc2s1 | -4.5 | 0.0 | 48.4 | 77.3* | -22.6 | 58.4*
COc1ccccc1N1CCN(c2ncc(C(=O)N3CCN(c4cccc(Cl)c4)CC3)c3ccccc23)CC1 | 2.5 | 0.2 | -5.6 | 80.4* | 13.7 | 38.7
Cc1cc(S(=O)(=O)c2ccc(Cl)cc2)nc(S(=O)(=O)c2ccc(Cl)cc2)c1C#N | -15.0 | 1.1 | 57.3* | 77.0* | 64.2* | 14.0
Cc1cccc2sc(NNC(=O)c3cc(-c4cccs4)nc4ccccc34)nc12 | -3.2 | 5.1 | 47.5 | 87.8* | 15.3 | .
CCc1csc(N2[C@H](C#N)[C@H](c3ccccc3C3=CCCC3)[C@H]2CO)n1 | -7.7 | 0.0 | . | . | -4.7 | -0.7
O=C1OC2(c3ccccc31)c1ccccc1-c1ccccc12 | -15.1 | 0.0 | -11.0 | 33.1 | -53.2 | 1.9
Cc1cc(Cl)ccc1OCC(=O)NNC(=O)C1CCN(c2ncnc3sc(C)c(C)c23)CC1 | 1.6 | -0.1 | 71.7* | 82.2* | 5.8 | -5.0
C[C@H](CO)N1C[C@H](C)[C@H](CN(C)C(=O)Nc2cc(F)ccc2F)Oc2cc(C#CC3CC3)ccc2S1(=O)=O | . | -0.9 | . | . | -4.0 | -8.6
SMILES | FN deposit inh | XiGFP reactiv | TROY NFkB inh | TWEAK Fn14 block | EWS-Fli inh | LGR2 antag
OCC1OC(n2ccc3c(NO)ncnc32)C(O)C1O (stereo unspecified) | -1.1 | 3.1 | 45.6 | 81.6* | 49.0 | 92.0*
N/C(=N\OC(=O)c1ccc2c(c1)OCO2)c1cccc([N+](=O)[O-])c1 | -7.2 | 0.1 | -47.9 | -5.1 | -66.9 | -31.2
CO[C@H]1CN(C)C(=O)c2cc(NS(=O)(=O)c3ccc(Cl)cc3)ccc2OC[C@@H](C)N(C)C[C@@H]1C | 2.1 | 0.1 | . | . | -1.3 | -10.3
COc1ccccc1C#Cc1ccc([C@@H]2[C@@H](CO)N3CCCCN(CCC(F)(F)F)C[C@@H]23)cc1 | . | 0.0 | . | . | 7.5 | 16.4
Cc1ccc(Cl)cc1NC(=O)c1cc2ccccc2cc1O | 13.6 | . | 52.3* | 46.6 | 12.2 | 4.6
O=C(NCC[C@@H]1CC[C@H](NS(=O)(=O)Cc2ccccc2)[C@H](CO)O1)C1CCOCC1 | . | -0.2 | . | . | -1.9 | 10.4
CNC[C@H]1Oc2c(NC(=O)c3ccc(-c4nccs4)cc3)cccc2C(=O)N([C@H](C)CO)C[C@H]1C | 7.0 | -0.2 | . | . | 0.9 | -6.3
CC1(C)CC(=O)C2=C(C1)NC1=C(C(=O)c3ccccc31)C2c1ccc(Cl)cc1 (stereo unspecified) | -6.6 | 0.3 | 92.7* | 109.3* | . | 16.5
O=C(C[C@@H]1C=C[C@@H](NC(=O)C2CC2)[C@@H](CO)O1)NCCc1cscn1 | -0.6 | 0.0 | . | . | 2.7 | 6.8
C[C@@H]1CN([C@H](C)CO)S(=O)(=O)c2ccc(Br)cc2O[C@H]1CN(C)C(=O)C1CCC1 | . | -0.8 | . | . | -8.4 | -8.2
O=C(CSc1ncccc1-c1nc2ccccc2[nH]1)N1CCc2ccccc21 | -5.2 | 0.0 | 61.7* | 67.1* | -47.7 | -20.5
CS(=O)(=O)N1CC2C(c3ccc(Br)cc3)C(C1)N2CC(F)(F)F (stereo unspecified) | 0.5 | 0.0 | . | . | . | .
NC(=S)NN=C1c2cc(Cl)ccc2-c2c1cc(Cl)cc2[N+](=O)[O-] | . | . | 47.0 | 101.1* | . | .
N#Cc1c([N+](=O)[O-])cc([N+](=O)[O-])cc1S(=O)(=O)Cc1ccccc1 | 44.7* | 1.0 | 51.6* | 42.9 | ? | 6.5
Nc1nc(N)nc(-c2ccccc2)n1 | 6.6 | 0.0 | -7.2 | 26.7 | -10.2 | -2.4
C/C=C/c1cnc2c(c1)C(=O)N([C@H](C)CO)C[C@H](C)[C@H](CN(C)Cc1ccncc1)O2 | . | -0.1 | . | . | -10.1 | -36.1
O=S(=O)(N[C@H]1CC[C@@H](CCn2cc(-c3ccccc3F)nn2)O[C@@H]1CO)c1ccc(Cl)cc1 | -8.1 | -0.3 | . | . | 8.6 | 4.3
CO[C@@H](CN(C)Cc1nccs1)[C@H](C)CN([C@@H](C)CO)S(=O)(=O)c1ccc(C)cc1 | -0.1 | 0.1 | . | . | 6.4 | -0.2
Cc1ccccc1C(=O)N/N=C/c1ccc([N+](=O)[O-])s1 | . | . | 6.2 | 13.1 | . | 23.6
Cc1nc(NC(=O)c2cc3ccccc3o2)sc1C | -3.6 | 0.3 | 22.5 | 56.7* | -46.3 | -16.4
Fc1cccc(Cc2c(-c3ccco3)nc3ccc(Br)cn23)c1 | -5.1 | 0.1 | 3.6 | 45.3 | 2.2 | -3.1
